From PubChem BioAssay
Only some compounds are listed: those with a hit (about 3.7% of all), similar ones and a draw of the others.
KCNQ1 act – potentiators or activators of KCNQ1 channel, primary screen, cell-based, thallium flux, high-throughput | Potassium voltage-gated channel subfamily KQT member 1 (Homo sapiens), P51787 | CHO-K1 KCNQ1, thallium flux FluxOR fluorescence; hits give high values | B-score at 10 µM | actives 0.35% (n = 310,000) | AID 2648, 2010;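 active means fluorescence ratio B-score, a plate-corrected score, at least three library SD, with initial intensity B-score within 5 SD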
Target sequence (P51787 whole entry, looked up): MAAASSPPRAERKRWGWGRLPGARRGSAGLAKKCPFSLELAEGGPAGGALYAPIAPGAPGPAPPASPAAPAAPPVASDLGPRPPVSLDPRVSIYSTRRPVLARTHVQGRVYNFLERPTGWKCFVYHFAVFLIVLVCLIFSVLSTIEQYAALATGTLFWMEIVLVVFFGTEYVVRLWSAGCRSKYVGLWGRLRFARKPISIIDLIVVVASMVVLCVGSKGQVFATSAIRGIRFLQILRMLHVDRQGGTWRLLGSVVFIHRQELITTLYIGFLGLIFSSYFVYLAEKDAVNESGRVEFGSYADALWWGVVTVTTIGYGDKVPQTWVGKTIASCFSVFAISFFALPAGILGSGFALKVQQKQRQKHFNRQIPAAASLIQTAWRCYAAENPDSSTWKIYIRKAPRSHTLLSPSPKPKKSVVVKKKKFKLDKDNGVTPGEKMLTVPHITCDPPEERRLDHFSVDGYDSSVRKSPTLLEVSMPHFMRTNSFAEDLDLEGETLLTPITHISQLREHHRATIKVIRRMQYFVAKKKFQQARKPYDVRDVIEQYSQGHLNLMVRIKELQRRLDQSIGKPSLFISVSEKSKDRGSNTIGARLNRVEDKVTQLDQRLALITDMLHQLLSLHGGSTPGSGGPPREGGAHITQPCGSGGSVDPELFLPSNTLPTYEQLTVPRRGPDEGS
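Material: CHO-K1 cells stably expressing KCNQ1. Medium: assay buffer for compound exposure, DMSO matched across wells. Reagent: K+/Tl+ depolarizing stimulus. Compound dosing: single-concentration screen. Times: 37 °C overnight plating, 90-min dark dye load, 20-min compound pretreatment. Technique: FluxOR Tl+ flux fluorescence.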
KCNK3 inh – human KCNK3 channel inhibitors, primary screen, CHO cells, FluxOR thallium flux, B-score | FluxOR fluorescence; hits give low values | actives 0.84% (n = 340,000) | Potassium channel subfamily K member 3 (Homo sapiens), O14649 | B-score at 10 µM;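 active means B-score under library mean minus 4 SD, starting fluorescence ratio at most library mean plus 5 SD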;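 further: more negative B-score means stronger inhibition of thallium flux through KCNK3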
KCNK9 block – KCNK9 potassium channel inhibitors, primary screen, HEK293 cells, thallium flux; B-score at 10 µM; AID 488922, 2010; Potassium channel subfamily K member 9 (Homo sapiens), Q9NPC2; FluxOR thallium flux fluorescence; hits give low values; actives 1.2% (n = 310,000);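 active means ratio B-score over 3 SD below the library mean, with starting fluorescence within 5 SD of its mean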;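 further: negative B-score means less thallium flux so channel inhibition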
Kir21 block – inhibitors of mouse Kir2.1 inward-rectifier potassium channel | Inward rectifier potassium channel 2 (Mus musculus), P35561 | HEK293-Kir2.1, FluxOR thallium flux fluorescence; hits give low values | B-score at 10 µM | actives 0.85% (n = 310,000) | AID 1672, 2009;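 active means fluorescence ratio B-score at or below minus 3 SD of library scores, with starting-brightness B-score within 2 SD, cut at about -4.2 in these data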;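 further: channel flux triggered by added potassium and thallium sulfate stimulus; B-score of peak minus minimum fluorescence over baseline after thallium stimulus; more negative B-score means stronger Kir2.1 block with less thallium influx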
KCNQ1 block – inhibitors of human KCNQ1 channel, primary screen, cell-based, thallium flux, high-throughput. CHO-K1 KCNQ1, FluxOR thallium flux fluorescence; hits give high values. B-score at 10 µM. actives 1.3% (n = 310,000). AID 2642, 2010;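 active means compounds whose thallium flux B-score, printed positive for inhibition, exceeds three library SD while starting fluorescence stays within three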;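 further: channel opened by potassium depolarization with thallium stimulus after 20 min compound exposure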
hERG protect – hERG rescue from dofetilide block, primary screen, cell-based, CHO-hERG, FluxOR thallium flux, dofetilide IC70; Voltage-gated inwardly rectifying potassium channel KCNH2 (Homo sapiens), Q12809; dofetilide IC70 present; activation (rescue from dofetilide block), less the hit threshold, % at 10 µM; actives 0.51% (n = 310,000);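 active means activation above the mean of controls blocked by dofetilide plus 5 SD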;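 further: thallium influx through hERG after potassium depolarization seen as dye fluorescence rise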
KCNQ1 block val – KCNQ1 potassium channel inhibitors, confirmation, cell-based, Tl flux, duplicate; actives 93% (n = 1,600); AID 588353, 2011; inhibition, % at 10 µM; KCNQ1 cell line, FluxOR thallium flux fluorescence; shares compounds with KCNQ1 block;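 active means primary screen active, with duplicate mean exceeding buffer control mean plus 3 SD of buffer wells, cut at about 28% in these data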
CHO KCNQ1 ctr – thallium flux effects in parental CHO cells, counter-screen for KCNQ1 inhibitor project, cell-based, Tl flux; shares compounds with KCNQ1 block; parental CHO-K1, FluxOR thallium flux fluorescence ratio; hits give low values; zero means no signal rise above baseline; fluorescence ratio (Tl flux) at 10 µM; actives 21% (n = 1,600); AID 588366, 2011;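 active means mean of duplicate thallium-flux fluorescence ratios in parental host cells more than 5 SD below the buffer control mean, cut at about 0.38 in these data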;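 further: ratio is peak minus minimum fluorescence divided by baseline fluorescence; actives read low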
KCNQ1 ephys val – KCNQ1 channel inhibitors, confirmation, orthogonal assay, cell-based, automated electrophysiology; shares compounds with KCNQ1 block; KCNQ1-CHO cells, automated patch clamp current; calls only at 10 µM; actives 20% (n = 490); AID 624120, 2012;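 active means KCNQ1 current drop exceeding 3 SD of negative control wells, seen in both duplicate runs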;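 further: steady state current during a 2 s step from -80 to +40 mV; negative values mean current inhibition and positive values mean potentiation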
KCNQ2 spec – KCNQ2 channel inhibition, selectivity assay for KCNQ1 inhibitor project, cell-based | shares compounds with KCNQ1 block | KCNQ2 cells, FluxOR thallium flux fluorescence | inhibition, % at 10 µM | actives 71% (n = 1,600);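 active means mean percent inhibition of the KCNQ2 thallium signal more than 5 SD above the buffer-only control wells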;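 further: KCNQ2 expressed in CHO cells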
KCNQ1-KCNE1 inh – KCNQ1/KCNE1 channel inhibition, selectivity assay for KCNQ1 inhibitor project, CHO-K1 cells, thallium flux, FluxOR; shares compounds with KCNQ1 block; FluxOR thallium flux fluorescence; inhibition, % at 10 µM; actives 77% (n = 1,600); AID 652147, 2013;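 active means mean percent inhibition of duplicate wells above the buffer-only control mean plus 3 SD of those controls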
Of the large screens only hits and unclear results are named; the others gave an inactive call (follow-up assays come after a bar, where shown).

CCOC(=O)c1ccc(NC(=S)NCCc2ccccc2F)cc1	KCNQ1 block 8 | KCNQ1 block val 84 | CHO KCNQ1 ctr inactive | KCNQ2 spec 77% | KCNQ1-KCNE1 inh 50%
O=C(Nc1ccc(S(=O)(=O)NC2=NCCCCC2)cc1)c1ccccc1Cl	none
Fc1cccc(NC(=S)NC2CCCCCCC2)c1	KCNQ1 block 8 | KCNQ1 block val 105.0 | CHO KCNQ1 ctr inactive | KCNQ1 ephys val active | KCNQ2 spec 74.7% | KCNQ1-KCNE1 inh 88.5%
NCCOc1ccc(C23CC4CC(CC(C4)C2)C3)cc1	Kir21 block -4.7, KCNQ1 block 7 | KCNQ1 block val 147 | CHO KCNQ1 ctr inactive | KCNQ1 ephys val active | KCNQ2 spec inactive | KCNQ1-KCNE1 inh inactive
O=C(NCc1ccncc1)c1cc(-c2ccc(Cl)cc2)oc1C(F)(F)F	none
Cn1c(O)c(/C=N/NC(=O)c2cc3ccccc3cc2O)c2ccccc21	KCNQ1 block 17 | KCNQ1 block val 101 | CHO KCNQ1 ctr 0.32 | KCNQ2 spec inactive | KCNQ1-KCNE1 inh inactive
COc1cc(OC)cc(C(=O)NCC(=O)NCc2ccccn2)c1	none (no result: KCNQ1 act, KCNK9 block, Kir21 block, KCNQ1 block, hERG protect)
COc1ccccc1OCCSc1nnc(C)n1-c1ccccc1	none
O=C(Cc1cccs1)Nc1ccc(F)cc1	none
c1coc(CNc2nc(N3CCCCC3)nc3ccccc23)c1	Kir21 block -4.6, KCNQ1 block 9 | KCNQ1 block val 60 | CHO KCNQ1 ctr 0.38 | KCNQ2 spec 72% | KCNQ1-KCNE1 inh 62%
COc1ccccc1C1CCN(C(=O)C2CCCCC2)CC1	none
CC(C)(C)c1ccc(S(=O)(=O)/N=C2\C=C(NS(=O)(=O)c3ccccc3)C(=O)c3ccccc32)cc1	KCNK9 block -7, KCNQ1 block 8 | KCNQ1 block val 70 | CHO KCNQ1 ctr inactive | KCNQ2 spec 77% | KCNQ1-KCNE1 inh 142%
CCC(C)Nc1nc(-c2cccc(OC)c2O)nc2ccccc12 (centres undefined)	KCNK3 inh -12, KCNQ1 block 11 | KCNQ1 block val 125 | CHO KCNQ1 ctr 0.31 | KCNQ2 spec inactive | KCNQ1-KCNE1 inh 139%
CC1CN(c2nc3ccccc3nc2SCC(=O)Nc2cccc(C(F)(F)F)c2)CC(C)O1 (centres undefined)	KCNK3 inh -14.8, KCNQ1 block 10 | KCNQ1 block val 119.5 | CHO KCNQ1 ctr inactive | KCNQ1 ephys val inactive | KCNQ2 spec 126.0% | KCNQ1-KCNE1 inh 171.0%
